Test results: paper PMC11094580 (EFSA Journal, 2024)
In brackets after ≈: the same amount, converted by molar mass. Where two headings read alike, the source gives them in different places.

Columns and labels:
[1] = system: Mice (strain not specified); details: Gavage, M, 3/group; ref Ortiz‐Andrade et al. (2008); cited from earlier work
[2] = system: CYP2C9; details: ref Lu et al. (2011); cited from earlier work
[3] = system: Bifidobacterium longum R0175; details: 25 μg/mL, cultures of B. longum; ref Pereira‐Caro et al. (2016); cited from earlier work
[4] = ref Ma et al. (2006), cited from earlier work
[5] = system: CYP3A4; details: testosterone (10 μM); ref Lu et al. (2011); cited from earlier work
[6] = system: Wistar rats; details: 50 mg/kg bw per day, 4 weeks; ref Motawi et al. (2014); cited from earlier work
[7] = 10 h post dosing; ref Felgines et al. (2000); cited from earlier work
[8] = system: Wistar rats; assay: In vivo micronucleus assay in peripheral blood; design: species or system rat
[9] = system: Clostridium orbiscindens; details: ref Schoefer et al. (2003); cited from earlier work
[10] = system: Sprague Dawley rats; assay: Dose range-finding study for the EOGRT study, dietary; assay type: in vivo, rat
[11] = system: CYP2C19; details: ref Lu et al. (2011); cited from earlier work
[12] = Stability as powder; assay type: physicochemical; details: room temperature (~ 22°C), long-term
In short: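 The solid was held under accelerated conditions (45°C) and under normal storage at room temperature.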

[13] = system: CYP2B6; details: concentrations up to 10 μM; ref Lu et al. (2011); cited from earlier work
[14] = biological target: simvastatin metabolism; details: rat and human hepatocytes and microsomes; ref Ubeaud et al. (1999); cited from earlier work
[15] = 24 h urine, ref Aschoff et al. (2016), cited from earlier work
[16] = ref Gardana et al. (2007), cited from earlier work
[17] = system: felodipine metabolism in human liver microsomes; details: substrate felodipine; ref Fasinu et al. (2013), Ho et al. (2001); cited from earlier work
[18] = Stability in solution; assay type: physicochemical
In short: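 Test compound was dissolved at 10 g per 100 g propylene glycol and stored at 25 ± 2°C and 60 ± 5% RH, with sampling at 1, 2, 3 and 4 months; recovery was the read-out. Separately, aqueous buffer solutions (50 mg/kg) at pH 3, 5 and 7 were incubated at 90°C as accelerated testing.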

[19] = ref Rebello et al. (2020), cited from earlier work
[20] = system: CYP450 isoforms; details: read-out: IC50 or Ki values; certain CYP450 isoforms; ref Lu et al. (2011); cited from earlier work
[21] = ref Bugianesi et al. (2002), cited from earlier work
[22] = system: Salmonella typhimurium (TA98, TA100, TA102, TA1535, TA1537) and E. coli WP2uvrA; assay: Bacterial reverse mutation assay; assay type: cell-based; details: for concentration with reduction in growth of bacterial background lawns: plate incorporation; for concentration with reduction of bacterial background lawns: pre-incubation
[23] = system: Wistar rats; details: Gavage, M, 3/group; ref Ortiz‐Andrade et al. (2008); cited from earlier work
[24] = Solubility of naringenin in various solvents; assay type: physicochemical; details: for Naringenin concentration (solubility): 25°C
[25] = system: Wistar rats; assay: In vivo comet assay in liver and duodenum; design: species or system rat; details: 500, 1000, 2000 mg/kg bw per day, Wistar rats, M, gavage
[26] = system: Wistar rats; assay: 28-day dose range-finding oral toxicity study in Wistar rats; assay type: in vivo, rat
In short: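 Test compound given by gavage at 1000 to 5000 mg/kg bw per day; haematology, clinical chemistry and organ weights, including uterus weight, were recorded.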

For `O=C1CC(c2ccc(O)cc2)Oc2cc(O)cc(O)c21` (centres unmarked) [naringenin, 4H‐1‐Benzopyran‐4‐one, 2,3‐dihydro‐5,7‐dihydroxy‐2‐(4‐hydroxyphenyl)‐], the LD50 [1] is listed as greater than 5000 mg/kg bw, the IC50 [2] is listed as less than 5 µM and the Recovery [3] is listed as 88%. The “C max for total naringenin” value ([4]; 30 mg/kg bw) was 16.9 ng/mL, the “C max of unconjugated naringenin” value ([4]; 30 mg/kg bw) was 2.9 ng/mL and the “time to C max for total naringenin (including the conjugates)” value (“time to C max for total naringenin” for short) ([4]; 30 mg/kg bw) was 0.5 h. The “C max for total naringenin” value ([4]; 90 mg/kg bw) was 28 ng/mL, the “C max of unconjugated naringenin” value ([4]; 90 mg/kg bw) was 3.7 ng/mL and the “plasma half-life of total naringenin” value ([4]; 90 mg/kg bw) was 7.6 h. The “time to C max for total naringenin” value ([4]; 90 mg/kg bw) was 2 h, the “C max for total naringenin” value ([4]; 270 mg/kg bw) was 43.8 ng/mL and the “C max of unconjugated naringenin” value ([4]; 270 mg/kg bw) was 4.4 ng/mL. For the same compound, the “plasma half-life of total naringenin” value ([4]; 270 mg/kg bw) was 10.5 h, the “time to C max for total naringenin” value ([4]; 270 mg/kg bw) was 2 h and the “time to C max of unconjugated naringenin” value ([4]; 30, 90 or 270 mg/kg bw oral gavage) was no more than 15 min. For the same compound, the “naringenin excreted in bile” value ([4]; bile duct-cannulated rats) was 12%, the “naringenin excreted in urine” value [4] was 6.25% and the IC50 [5] was […]. The “histopathological examination of the liver” value [6] was “slight inflammatory cell infiltration in the portal areas”, the “naringenin in caecal contents” value [7] was 15 μmol/caecum and the “% MNPCE frequency” value ([8]; 500 mg/kg bw per day) was 0.06 ± 0.01%. The “% MNPCE frequency” value ([8]; 2000 mg/kg bw per day) was 0.06 ± 0.02%, the “maximum tolerated dose (MTD)” value ([8]; gavage at 0, 24 and 45 h, male and female rats) was 2000 mg/kg bw per day and the “% MNPCE frequency” value ([8]; mid‐dose (1000 mg/kg bw per day), male rats, blood 3 h after last administration) was 0.08 ± 0.01%. For the same compound, the “Results: conversion by C. orbiscindens” value [9] was “converted 0.5 mM naringenin to 3‐(4‐hydroxyphenyl) propionic acid”, the mean pre-coital interval ([10]; 20,000 mg/kg feed (G3)) was 7.6 days and the “clinical signs, mortality, morbidity” value ([10]; all dose groups) was “No clinical signs of toxicity, no mortality or morbidity”. For the same compound, the “dose up to which no toxicity was produced” value ([10]; females) was no more than 2724 mg/kg bw per day, the “dose up to which no toxicity was produced” value ([10]; males) was no more than 2205 mg/kg bw per day and the “dietary concentration up to which no toxicity was produced” value ([10]; males 29 days, females 51–62 days) was “up to 25,000 mg/kg feed”. The IC50 [11] was less than 5 µM, the time remaining stable [12] was roughly 2 years and the inhibition [13] was “No appreciable inhibition”. The Ki [14] was 5 to 30 µM, the “proportion of naringenin excreted in the urine” value ([15]; after orange fruit (400 g)) was 12.9% and the “proportion of naringenin excreted in the urine” value ([15]; after pasteurised orange juice (719 g)) was 20.3%. The “C max (plasma naringenin)” value ([16]; BOJ 150 mL, 6 mg (22 μmol)) was 16.4 ng/mL, the “C max (plasma naringenin)” value ([16]; BOJ 300 mL, 12 mg (44 μmol)) was 34 ng/mL and the IC50 [17] was 122 µM. For the same compound, the “time stable when dissolved in propylene glycol” value ([18]; 25 ± 2°C, 60 ± 5% RH) was “at least 4 months”, the “time for which stability was demonstrated” value ([18]; aqueous buffer solutions (50 mg/kg) pH 3, 5, 7 at 90°C) was “up to 8 h” and the “AUC0‐24h” value ([19]; 150 mg) was 67.61 ± 24.26 µM·h. The T max ([19]; 150 mg) was 2 h, the half-life in plasma ([19]; 150 mg) was 3 h and the T max ([19]; 150 mg, listed as Nar‐A) was 3.2 ± 0.7 h. The “AUC0‐24h” value ([19]; 600 mg) was 199.05 ± 24.36 µM·h, the T max ([19]; 600 mg) was 2 h and the half-life in plasma ([19]; 600 mg) was 2.65 h. For the same compound, the T max ([19]; 600 mg, listed as NAR‐A) was 2.4 ± 0.7 h, the IC50 [20] was roughly 10 µM and the C max ([21]; 3.8 mg (14 μmol), tomato paste/oil) was 32 ± 8 ng/mL. For the same compound, the “unconjugated naringenin in plasma” value ([21]; 3.8 mg, tomato paste test meal) was “did not find unconjugated naringenin in plasma samples”, the Plasma half-life ([21]; 3.8 mg, tomato paste/oil) was “Decline by 2 h and later” and the Result ([22]; Experiment 1: 1.5–5000 μg/plate (+/− S9, plate incorporation)) was “Negative”. For the same compound, the Result ([22]; Experiment 2: 1.5–5000 μg/plate (+/− S9, pre‐incubation)) was “Negative”, the “frequency of revertant colonies” value ([22]; TA102, 50 μg/plate, absence of S9‐mix) was 262 ± 23.8 and the “concentration with reduction in growth of bacterial background lawns” value ([22]; TA1537, +/− S9) was […]. For the same compound, the “concentration with reduction in growth of bacterial background lawns” value ([22]; all bacterial strains, +/− S9) was […], the “concentration with reduction of bacterial background lawns” value ([22]; TA98 and E. coli WP2uvrA, +/− S9) was […] and the “concentration with reduction of bacterial background lawns” value ([22]; TA100, TA102, TA1535 and TA1537, +/− S9) was […]. For the same compound, the LD50 [23] was greater than 5000 mg/kg bw, the solubility ([24]; 80% ethanol, 25 °C, organic solvent or mixture) was roughly 60 mg/mL (≈ 220 mM) and the Solubility in ethanol ([24]; 95% ethanol) was “Soluble”. For the same compound, the “Naringenin concentration (solubility)” value ([24]; Ethanol) was 10 % (w/w), the “Naringenin concentration (solubility)” value ([24]; Ethanol, 80%) was 5 % (w/w) and the “Naringenin concentration (solubility)” value ([24]; Propylene glycol) was 2.5 % (w/w). For the same compound, the solubility ([24]; ethanol, 25 °C, organic solvent or mixture) was roughly 125 mg/mL (≈ 459 mM), the solubility ([24]; in water) was “Almost insoluble” and the Solubility in other ([24]; other solvents) was “Soluble in ether and benzene”. The solubility ([24]; propylene glycol, 25 °C, organic solvent or mixture) was roughly 25 mg/mL (≈ 91.8 mM), the solubility ([24]; water, 25 °C) was 0.05 mg/mL (≈ 0.184 mM) and the Result [25] was “Negative”. For the same compound, the uterus weight ([26]; gavage 28 days) was “no effects on uterus weight” and the Mortality ([26]; gavage, doses from 1000 to 5000 mg/kg bw per day) was “Mortality was observed at the highest dose tested”.
